Among the data in ChEMBL document CHEMBL4393735, “Molecular modelling, synthesis, and biological evaluations of a 3,5-disubstituted isoxazole fatty acid analogue as a PPARα-selective agonist” (Bioorg Med Chem, 2019) are Activity values, retold here.

The subject of assay [1] is SGBS. Description: Upregulation of PPARgamma gene expression in human preadipocyte derived from Simpson-Golabi-Behmel syndrome (SGBS) patient at 2 uM measured for 12 days by qRT-PCR analysis. Type of assay: functional, cell-based. The procedure, abridged: (§1)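 SGBS cells were differentiated with serum-free induction medium containing 25 μM test agent, 2 μM rosiglitazone or 0.1% DMSO from day 0. IBMX and dexamethasone were removed on day 4 and medium was renewed on day 8. RNA was taken on days 0, 4, 8 and 12 for qPCR, normalized to TBP and to day 0. At least three biological replicates in duplicate, two-way ANOVA with Bonferroni.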
For orientation: In qPCR the cycle at which signal appears reflects the starting amount.

Assay [2] deals with T1, Peroxisome proliferator-activated receptor alpha (Mus musculus) (UniProt P23204).
T1 sequence (whole entry): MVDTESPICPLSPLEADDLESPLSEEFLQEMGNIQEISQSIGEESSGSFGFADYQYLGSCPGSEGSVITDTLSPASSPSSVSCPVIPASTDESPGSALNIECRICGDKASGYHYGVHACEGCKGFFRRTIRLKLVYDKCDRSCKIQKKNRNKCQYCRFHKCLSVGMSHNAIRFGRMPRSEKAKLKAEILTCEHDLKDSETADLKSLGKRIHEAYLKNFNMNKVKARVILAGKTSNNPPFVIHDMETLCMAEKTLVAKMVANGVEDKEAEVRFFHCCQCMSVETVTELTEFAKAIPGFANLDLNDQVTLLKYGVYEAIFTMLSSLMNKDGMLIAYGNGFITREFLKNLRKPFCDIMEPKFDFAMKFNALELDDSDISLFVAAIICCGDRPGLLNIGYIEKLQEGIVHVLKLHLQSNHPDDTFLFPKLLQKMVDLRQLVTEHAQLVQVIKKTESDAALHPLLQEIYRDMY
Nature of the assay: Agonist activity at PPARalpha in C57BL/6N mouse primary hepatocytes assessed as activation of Scd1 mRNA expression at 1 uM measured after 18 hrs by qRT-PCR analysis. Type of assay: cell-based. A digest of the protocol:
(§2)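 Treatment for 18 h at 50 μM (or 1 μM for the 1 μM agents), DMSO vehicle. Harvested for qPCR. mRNA normalized to TBP by the comparative threshold method, expressed relative to DMSO control. Two biological replicates run in duplicate, mean ± SEM. Primary hepatocytes came from male C57BL/6N mice aged 7–8 weeks, isolated by portal-vein perfusion and digestion, seeded on collagen I and used on day 2. HuH-7 cells were kept in DMEM with 10% FBS and ITS.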

Assay [3] deals with SGBS. Description: Upregulation of ACSL1 gene expression in human preadipocyte derived from Simpson-Golabi-Behmel syndrome (SGBS) patient at 2 uM measured for 12 days by qRT-PCR analysis. Type of assay: functional, cell-based. The procedure, abridged:
as §1

The subject of assay [4] is SGBS. Nature of the assay: Upregulation of PLIN1 gene expression in human preadipocyte derived from Simpson-Golabi-Behmel syndrome (SGBS) patient at 2 uM measured for 12 days by qRT-PCR analysis. Type of assay: functional, cell-based. A digest of the protocol: as §1
Assay [5] deals with SGBS. Nature of the assay: Upregulation of ANGPTL4 gene expression in human preadipocyte derived from Simpson-Golabi-Behmel syndrome (SGBS) patient at 2 uM measured for 12 days by qRT-PCR analysis. Type of assay: functional, cell-based. A digest of the protocol:
as §1

For assay [6], the system named is SGBS. Nature of the assay: Upregulation of ADIPOQ gene expression in human preadipocyte derived from Simpson-Golabi-Behmel syndrome (SGBS) patient at 2 uM measured for 12 days by qRT-PCR analysis. The format is functional, cell-based. A digest of the protocol:
as §1

Assay [7] concerns SGBS. Description: Upregulation of CEBPA gene expression in human preadipocyte derived from Simpson-Golabi-Behmel syndrome (SGBS) patient at 2 uM measured for 12 days by qRT-PCR analysis. Type of assay: functional, cell-based. A digest of the protocol: as §1
In assay [8] the target is T1, Peroxisome proliferator-activated receptor alpha (Mus musculus). Description: Agonist activity at PPARalpha in C57BL/6N mouse primary hepatocytes assessed as activation of Srebf1 mRNA expression at 1 uM measured after 18 hrs by qRT-PCR analysis. The format is cell-based. The procedure, abridged:
as §2

The test system of assay [9] is SGBS. Nature of the assay: Induction of adipocyte differentiation in human preadipocyte derived from Simpson-Golabi-Behmel syndrome (SGBS) patient assessed as lipid accumulation at 2 uM measured for 12 days by Oil red O staining based microscopic analysis. The format is functional, cell-based. The procedure, abridged:
(§3)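 Differentiation of SGBS preadipocytes was started in serum-free medium with transferrin, insulin, T3, hydrocortisol, IBMX and dexamethasone, plus 25 μM test agent, 2 μM rosiglitazone or 0.1% DMSO. On day 4 medium was switched to lack IBMX and dexamethasone, and it was renewed on day 8. Cells were fixed with 4% PFA and stained with 0.3% Oil Red O on days 0, 4, 8 and 12, then photographed.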

Assay [10] concerns SGBS. Description: Upregulation of FABP4 gene expression in human preadipocyte derived from Simpson-Golabi-Behmel syndrome (SGBS) patient at 2 uM measured for 12 days by qRT-PCR analysis. The format is functional, cell-based. A digest of the protocol:
as §1

Assay [11] relates to SGBS. Nature of the assay: Upregulation of CD36 gene expression in human preadipocyte derived from Simpson-Golabi-Behmel syndrome (SGBS) patient at 2 uM measured for 12 days by qRT-PCR analysis. The format is functional, cell-based. The procedure, abridged:
as §1

In assay [12] the target is T1, Peroxisome proliferator-activated receptor alpha (Mus musculus). Description: Agonist activity at PPARalpha in C57BL/6N mouse primary hepatocytes assessed as activation of PPARalpha mRNA expression at 1 uM measured after 18 hrs by qRT-PCR analysis. The format is cell-based. The procedure, abridged: as §2
For assay [13] the target is unchanged. Nature of the assay: Agonist activity at PPARalpha in C57BL/6N mouse primary hepatocytes assessed as PPARA mRNA expression at 50 uM measured after 18 hrs by qRT-PCR analysis. The format is cell-based. A digest of the protocol:
as §2

The target of assay [14] is T2, Peroxisome proliferator-activated receptor alpha (Homo sapiens) (UniProt Q07869).
T2 sequence (whole entry): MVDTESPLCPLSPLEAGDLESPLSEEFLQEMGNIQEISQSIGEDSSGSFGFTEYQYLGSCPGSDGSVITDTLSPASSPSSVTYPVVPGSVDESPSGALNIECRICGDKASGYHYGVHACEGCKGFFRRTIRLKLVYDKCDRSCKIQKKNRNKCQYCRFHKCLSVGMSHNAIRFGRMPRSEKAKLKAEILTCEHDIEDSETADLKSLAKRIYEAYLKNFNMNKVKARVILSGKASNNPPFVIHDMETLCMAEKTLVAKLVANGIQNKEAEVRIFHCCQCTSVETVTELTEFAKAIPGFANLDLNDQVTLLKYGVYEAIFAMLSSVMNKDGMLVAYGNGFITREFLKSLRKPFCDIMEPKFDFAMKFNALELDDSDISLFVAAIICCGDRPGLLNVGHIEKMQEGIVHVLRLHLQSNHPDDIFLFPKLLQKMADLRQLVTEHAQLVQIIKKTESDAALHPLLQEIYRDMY
Description: Agonist activity at PPARalpha in human Huh7 cells assessed as PPARA mRNA expression at 50 uM measured after 18 hrs by qRT-PCR analysis. Type of assay: cell-based. A digest of the protocol: as §2

Assay [15] relates to SGBS. Description: Upregulation of CEBPA gene expression in human preadipocyte derived from Simpson-Golabi-Behmel syndrome (SGBS) patient at 25 uM measured for 12 days by qRT-PCR analysis. Type of assay: functional, cell-based. The procedure, abridged: as §1
The test system of assay [16] is SGBS. Description: Upregulation of ANGPTL4 gene expression in human preadipocyte derived from Simpson-Golabi-Behmel syndrome (SGBS) patient at 25 uM measured for 12 days by qRT-PCR analysis. The format is functional, cell-based. A digest of the protocol:
as §1

Assay [17] concerns the target T1, Peroxisome proliferator-activated receptor alpha (Mus musculus). Nature of the assay: Agonist activity at PPARalpha in C57BL/6N mouse primary hepatocytes assessed as SREBF1 mRNA expression at 50 uM measured after 18 hrs by qRT-PCR analysis. Type of assay: cell-based. The procedure, abridged: as §2
The subject of assay [18] is SGBS. Description: Upregulation of ADIPOQ gene expression in human preadipocyte derived from Simpson-Golabi-Behmel syndrome (SGBS) patient at 25 uM measured for 12 days by qRT-PCR analysis. The format is functional, cell-based. The procedure, abridged:
as §1

Assay [19] concerns SGBS. Nature of the assay: Upregulation of PPARgamma gene expression in human preadipocyte derived from Simpson-Golabi-Behmel syndrome (SGBS) patient at 25 uM measured for 12 days by qRT-PCR analysis. Type of assay: functional, cell-based. The procedure, abridged: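 SGBS cells grown 4 days in biotin/D-pantothenate medium, then differentiated without FBS (apo-transferrin, insulin, T3, hydrocortisol, IBMX, dexamethasone) with 25 μM compound or 0.1 % DMSO added from day 0. After 4 days, switched to maintenance medium without IBMX/dexamethasone, renewed day 8. qPCR on days 0, 4, 8, 12, normalized to TBP (comparative threshold) and to day 0. Minimum three biological replicates in duplicate, mean ± SEM.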

Assay [20] concerns the target T2, Peroxisome proliferator-activated receptor alpha (Homo sapiens). Nature of the assay: Agonist activity at PPARalpha in human Huh7 cells assessed as SREBF1 mRNA expression at 50 uM measured after 18 hrs by qRT-PCR analysis. The format is cell-based. A digest of the protocol: as §2
Assay [21] relates to SGBS. Nature of the assay: Upregulation of ACSL1 gene expression in human preadipocyte derived from Simpson-Golabi-Behmel syndrome (SGBS) patient at 25 uM measured for 12 days by qRT-PCR analysis. Type of assay: functional, cell-based. A digest of the protocol: as §1
Assay [22] has as its system SGBS. Description: Induction of adipocyte differentiation in human preadipocyte derived from Simpson-Golabi-Behmel syndrome (SGBS) patient assessed as lipid accumulation at 25 uM measured for 12 days by Oil red O staining based microscopic analysis. The format is functional, cell-based. The procedure, abridged: as §3
Assay [23] has as its system SGBS. Description: Upregulation of CD36 gene expression in human preadipocyte derived from Simpson-Golabi-Behmel syndrome (SGBS) patient at 25 uM measured for 12 days by qRT-PCR analysis. The format is functional, cell-based. A digest of the protocol:
as §1

Assay [24] addresses T1, Peroxisome proliferator-activated receptor alpha (Mus musculus). Description: Agonist activity at PPARalpha in C57BL/6N mouse primary hepatocytes assessed as SCD1 mRNA expression at 50 uM measured after 18 hrs by qRT-PCR analysis. Type of assay: cell-based. A digest of the protocol:
as §2

Assay [25] has as its system SGBS. Description: Upregulation of FABP4 gene expression in human preadipocyte derived from Simpson-Golabi-Behmel syndrome (SGBS) patient at 25 uM measured for 12 days by qRT-PCR analysis. Type of assay: functional, cell-based. A digest of the protocol:
as §1

Assay [26] has as its system SGBS. Description: Upregulation of PLIN1 gene expression in human preadipocyte derived from Simpson-Golabi-Behmel syndrome (SGBS) patient at 25 uM measured for 12 days by qRT-PCR analysis. Type of assay: functional, cell-based. The procedure, abridged:
as §1

Assay [27] concerns the target T2, Peroxisome proliferator-activated receptor alpha (Homo sapiens). Nature of the assay: Agonist activity at PPARalpha in human Huh7 cells assessed as SCD1 mRNA expression at 50 uM measured after 18 hrs by qRT-PCR analysis. The format is cell-based. The procedure, abridged: as §2

The source made the active and inactive calls.

For the compound `CN(CCOc1ccc(CC2SC(=O)NC2=O)cc1)c1ccccn1` (configuration not stated), the outcome in the assay with SGBS [1], in the assay with SGBS [3], in the assay with SGBS [4], in the assay with SGBS [5], in the assay on SGBS [6] and in the assay with SGBS [7] was Active. Further, the result (in the assay with SGBS [9]; in the assay with SGBS [10]; in the assay on SGBS [11]; in assay [12]) was Active. The result in assay [2] and in [8] was inactive.
As for `CCCCCCCC(=O)/C=C/CCCCCC(=O)O`, the result (in [13]; with SGBS [15]; in the assay on SGBS [16]; in the assay with SGBS [18]; in the assay with SGBS [19]; in the assay on SGBS [21]) was Active. Moreover, the result with SGBS [22], with SGBS [23], with SGBS [25] and in the assay on SGBS [26] was Active. For the same compound, the outcome in assay [14], in assay [17], in [20], in [24] and in assay [27] was inactive.
